{
  "source": "paper PMC2992178",
  "about": "(Diabetes Care, 2010)",
  "key": {"[1]": {"experiment": "Plasma lispro pharmacokinetics after subcutaneous injection, healthy subjects", "type": "in vivo, human", "conditions": "healthy subjects (n=6), 10 units s.c., mean ± SD", "procedure,_shortened": "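Venous blood was drawn every 10 min for 3 h, then every 20 min, after a 10-unit subcutaneous abdominal lispro dose under a euglycemic clamp. Type 2 diabetic subjects had first received an overnight IV insulin infusion. Samples went into citrate tubes with protease inhibitors, were spun at 4°C, snap-frozen and stored at −80°C. Lispro was measured by specific radioimmunoassay in duplicate. Noncompartmental analysis gave Cmax, AUC0-∞, Cl and dose ratios; non-normal data were log-transformed.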"}, "[2]": {"test_system": "obese subjects with type 2 diabetes", "experiment": "Euglycemic clamp", "type": "in vivo, human", "conditions": "obese type 2 diabetes"}, "[3]": {"type": "in vivo, human", "conditions": "for AUC0-∞/D, AUC0-∞ to dose ratio / Cmax/D, Cmax to dose ratio / Cl, clearance / Mean resistance time / Vz, volume of distribution / Cmax, maximum plasma concentration / Tmax, time to maximal concentration / t½, half-life: obese type 2 diabetes (n=7), mean ± SD; for Cl, clearance / Mean resistance time / Vz, volume of distribution / t½, half-life: noncompartmental; for Cmax, maximum plasma concentration / Tmax, time to maximal concentration: plasma RIA; for t½, half-life: plasma"}, "healthy subjects": {"test_system": "healthy subjects", "experiment": "Euglycemic clamp", "type": "in vivo, human", "conditions": "10 units s.c.", "procedure,_shortened": "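Healthy volunteers fasted overnight from 8:00 p.m., then received a single 10-unit lispro dose by pen with an 8-mm needle. It went into abdominal subcutaneous fat 8 cm above the umbilicus and 10 cm from the midline. Plasma glucose was read every 5 min and clamped at 5–6 mmol/l with IV 20% dextrose for 8 h. GIRmax, tGIRmax and GItot came from GIR–time data; GIR was also plotted against plasma lispro concentration.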"}},
  "note": "Where two headings read alike, the source gives them in different places.",
  "data": [
    {"substance": "lispro", "values": [
      {"measurement": "AUC0-∞/D, AUC0-∞ to dose ratio", "setting": "[1]", "value": "1.190 ± 0.302", "unit": "min/L"},
      {"measurement": "Cmax/D, Cmax to dose ratio", "setting": "[1]", "value": "0.0091 ± 0.0007", "unit": "L"},
      {"measurement": "Cl, clearance", "setting": "[1]; noncompartmental", "value": "0.88 ± 0.21", "unit": "L/min"},
      {"measurement": "Mean resistance time", "setting": "[1]; noncompartmental", "value": "119 ± 21", "unit": "min"},
      {"measurement": "Vz, volume of distribution", "setting": "[1]; noncompartmental", "value": "67 ± 16", "unit": "L"},
      {"measurement": "Cmax, maximum plasma concentration", "setting": "[1]; plasma RIA", "value": "0.523 ± 0.042", "unit": "nM"},
      {"measurement": "Tmax, time to maximal concentration", "setting": "[1]; plasma RIA", "value": "0.805 ± 0.0683", "unit": "h"},
      {"measurement": "AUC0-∞, area under the lispro plasma concentration curve", "setting": "[1]; plasma RIA, noncompartmental", "value": "68,462 ± 17,346 pmol/min/l"},
      {"measurement": "t½, half-life", "setting": "[1]; plasma, noncompartmental", "value": "1.12 ± 0.25", "unit": "h"},
      {"measurement": "GIRmax as % of the value measured in healthy subjects", "setting": "[2]; 10 units s.c., P < 0.0001", "value": 7, "unit": "%"},
      {"measurement": "GItot as % of the value measured in healthy subjects", "setting": "[2]; 10 units s.c., P < 0.0001", "value": 4, "unit": "%"},
      {"measurement": "prolongation of tGIRmax versus healthy subjects", "setting": "[2]; 10 units s.c., P < 0.0001", "value": 1, "unit": "h"},
      {"measurement": "average difference between Tmax and tGIRmax", "setting": "[2]; 10 units s.c., P < 0.0007 versus healthy", "value": 1.23, "unit": "h"},
      {"measurement": "average difference between Tmax and tGIRmax", "setting": "[2]; 30 units s.c.", "value": 1.43, "unit": "h"},
      {"measurement": "average difference between Tmax and tGIRmax", "setting": "[2]; 50 units s.c.", "value": 1.92, "unit": "h"},
      {"measurement": "Cmax/D lower in subjects with type 2 diabetes than in healthy subjects", "setting": "[3]; 10 units s.c., P < 0.001", "value": 41, "unit": "%"},
      {"measurement": "AUC0-∞/D, AUC0-∞ to dose ratio", "setting": "[3]; 10 units s.c.", "value": "1.056 ± 0.264", "unit": "min/L"},
      {"measurement": "Cmax/D, Cmax to dose ratio", "setting": "[3]; 10 units s.c.", "value": "0.0054 ± 0.0005", "unit": "L"},
      {"measurement": "Cl, clearance", "setting": "[3]; 10 units s.c.", "value": "0.99 ± 0.22", "unit": "L/min"},
      {"measurement": "Mean resistance time", "setting": "[3]; 10 units s.c.", "value": "180 ± 65", "unit": "min"},
      {"measurement": "Vz, volume of distribution", "setting": "[3]; 10 units s.c.", "value": "118 ± 34", "unit": "L"},
      {"measurement": "Cmax, maximum plasma concentration", "setting": "[3]; 10 units s.c.", "value": "310 ± 28", "unit": "pmol/L"},
      {"measurement": "Tmax, time to maximal concentration", "setting": "[3]; 10 units s.c.", "value": "0.928 ± 0.233", "unit": "h"},
      {"measurement": "t½, half-life", "setting": "[3]; 10 units s.c.", "value": "1.67 ± 0.567", "unit": "h"},
      {"measurement": "AUC0-∞/D, AUC0-∞ to dose ratio", "setting": "[3]; 30 units s.c.", "value": "1.140 ± 0.188", "unit": "min/L"},
      {"measurement": "Cmax/D, Cmax to dose ratio", "setting": "[3]; 30 units s.c.", "value": "0.0047 ± 0.0012", "unit": "L"},
      {"measurement": "Cl, clearance", "setting": "[3]; 30 units s.c.", "value": "0.90 ± 0.14", "unit": "L/min"},
      {"measurement": "Mean resistance time", "setting": "[3]; 30 units s.c.", "value": "196 ± 30", "unit": "min"},
      {"measurement": "Vz, volume of distribution", "setting": "[3]; 30 units s.c.", "value": "104 ± 53", "unit": "L"},
      {"measurement": "Cmax, maximum plasma concentration", "setting": "[3]; 30 units s.c.", "value": "808 ± 218 ^‖ pmol/l"},
      {"measurement": "Tmax, time to maximal concentration", "setting": "[3]; 30 units s.c.", "value": "1.48 ± 0.365", "unit": "h"},
      {"measurement": "t½, half-life", "setting": "[3]; 30 units s.c.", "value": "1.62 ± 0.633", "unit": "h"},
      {"measurement": "AUC0-∞/D, AUC0-∞ to dose ratio", "setting": "[3]; 50 units s.c.", "value": "1.296 ± 0.208", "unit": "min/L"},
      {"measurement": "Cmax/D, Cmax to dose ratio", "setting": "[3]; 50 units s.c.", "value": "0.0046 ± 0.0012", "unit": "L"},
      {"measurement": "Cl, clearance", "setting": "[3]; 50 units s.c.", "value": "0.79 ± 0.13", "unit": "L/min"},
      {"measurement": "Mean resistance time", "setting": "[3]; 50 units s.c.", "value": "236 ± 49", "unit": "min"},
      {"measurement": "Vz, volume of distribution", "setting": "[3]; 50 units s.c.", "value": "107 ± 46", "unit": "L"},
      {"measurement": "Cmax, maximum plasma concentration", "setting": "[3]; 50 units s.c.", "value": "1,313 ± 346 ^‖ ^# pmol/l"},
      {"measurement": "t½, half-life", "setting": "[3]; 50 units s.c.", "value": "2.27 ± 1.2", "unit": "h"},
      {"measurement": "delay of Tmax", "setting": "[3]; obese type 2 diabetes, 50 units versus 10 units, P < 0.001", "value": 1.23, "unit": "h"},
      {"measurement": "average difference between Tmax and tGIRmax", "setting": "healthy subjects", "value": 0.317, "unit": "h"},
      {"measurement": "initial GIR response", "setting": "healthy subjects; at insulin concentrations nearing 40 pmol/l", "value": 2.22, "unit": "mg/kg/min"}
    ]}
  ]
}
